From ChEMBL document CHEMBL4765251, “Efficient identification of novel anti-glioma lead compounds by machine learning models” (Eur J Med Chem, 2020)
Active and inactive are the calls of the source. The rule behind the calls is not given here.

How the values were obtained:
U-87 MG = test: Antiproliferative activity against human U87MG cells assessed as cell growth inhibition measured after 72 hrs by SRB assay; format: functional, cell-based, U-87MG ATCC
How it was run: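 U87MG human glioma cells grown in DMEM with 10% FBS at 37 °C, used up to 30 passages and treated at 40-50% confluence. Exposed to 0.1-100 µM for 72 h, with DMSO at most 0.1% final. TCA-fixed, stained with SRB, dye solubilized in Tris pH 10.5, read at 510 nm, expressed as % of DMSO controls. Mean ± SD of three independent assays.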

[1] = Selectivity index, ratio of CC50 for Wistar rat astrocytes to EC50 for rat C6 cells
How it was run: (§1)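 Selectivity index is astrocyte CC50 divided by the glioma-line EC50, both from 72 h SRB assays. No index is given when astrocyte cytotoxicity could not be calculated at the highest concentration tested.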

[2] = Cytotoxicity against Wistar rat astrocytes assessed as cell growth inhibition measured after 72 hrs by SRB assay; format: cell-based, Astrocyte
How it was run: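 Primary astrocytes taken from the cortex of 2-day-old Wistar rats by mechanical dissociation, grown on poly-L-lysine in high-glucose DMEM and treated at 90% confluence (12-15 days). Exposed to 0.1-100 µM for 72 h, then SRB assay with absorbance read at 510 nm against DMSO controls. Mean ± SD of three independent assays.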

C6 [3] = test: Antiproliferative activity against rat C6 cells assessed as cell growth inhibition measured after 72 hrs by SRB assay; format: functional, cell-based; settings: C6, 72 h
[4] = Selectivity index, ratio of CC50 for Wistar rat astrocytes to EC50 for human U-251 MG cells; how it was run: as §1
U-251 = test: Antiproliferative activity against human U251MG cells assessed as cell growth inhibition measured after 72 hrs by SRB assay; format: functional, cell-based; settings: U-251, 72 h
[5] = Selectivity index, ratio of CC50 for Wistar rat astrocytes to EC50 for human U87MG cells; how it was run: as §1
Rattus norvegicus [6] = species on record: Rattus norvegicus; test: Inhibition of TrxR in rat liver assessed as reduction in TNB formation using DTNB and NADPH as substrate at 100 uM preincubated with enzyme for 15 mins followed by NADPH addition by absorbance based analysis; format: tissue-based
How it was run: (§2)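 TrxR activity was measured at 37 °C in 100 mM potassium phosphate pH 7.0 with 2 mg/mL DTNB and 0.01 mg/mL enzyme. Enzyme was preincubated for 15 min with compound or DMSO, then the reaction was started with 0.2 mg/mL NADPH. TNB formation was followed at 412 nm (ε 13.6 mM-1 cm-1). Assays were run in duplicate, with enzyme-free blanks subtracted.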

GL261 = test: Antitumor activity against C57BL/6 mouse GL261 cells xenografted in C57BL/6 mouse assessed as reduction in tumor volume at 10 to 100 mg/kg, po administered via gavage once daily for 10 days starting from 7 days post tumor cell inoculation and measured on day 17; format: functional, organism-based; settings: dose 10-100 mg/kg/day, time 10.0 day
How it was run: (§3)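 GL261 cells (5x10^4 in 2 µL DMEM) were injected into the right hemisphere of 60-day-old male and female C57BL/6 mice (17-25 g) under ketamine/xylazine. From day 7, mice received compound once daily for 10 days (n=9 per group), by gavage (200 µL) or ip (100 µL). Vehicle was 0.9% saline with 10% DMSO and 0.3% Tween-80. Tumor volume was taken as the summed segmented areas of three H&E coronal sections.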

[7] = Antitumor activity against C57BL/6 mouse GL261 cells xenografted in C57BL/6 mouse assessed as reduction in tumor volume at 100 mg/kg, ip administered once daily for 10 days starting from 7 days post tumor cell inoculation and measured on day 17; format: functional; settings: C57BL/6, GL261, ip, 240 h, time 10 day; how it was run: as §3
[8] = Hematological toxicity in C57BL/6 mouse xenografted with C57BL/6 mouse GL261 cells assessed as blood glucose level at 100 mg/kg, po or ip administered once daily for 10 days starting from 7 days post tumor cell inoculation and measured on day 17 (reference value: 108 +/- 13 mg/dl); format: organism-based; settings: in vivo, 240 h, dose 100 mg/kg/day, time 10 day
[9] = Nephrotoxicity in C57BL/6 mouse xenografted with C57BL/6 mouse GL261 cells assessed as serum creatinine level at 100 mg/kg, po or ip administered once daily for 10 days starting from 7 days post tumor cell inoculation and measured on day 17 (reference value: 0.4 +/- 0.3 mg/dl); format: toxicity, organism-based; settings: in vivo, 240 h, dose 100 mg/kg/day, time 10 day
[10] = Hematological toxicity in C57BL/6 mouse xenografted with C57BL/6 mouse GL261 cells assessed as hematocrit level in blood at 100 mg/kg, po or ip administered once daily for 10 days starting from 7 days post tumor cell inoculation and measured on day 17 (reference value: 44.5 +/- 1.8%); format: organism-based; settings: in vivo, 240 h, dose 100 mg/kg/day, time 10 day
[11] = Toxicity in C57BL/6 mouse xenografted with C57BL/6 mouse GL261 cells assessed as body weight at 100 mg/kg, ip administered once daily for 10 days starting from 7 days post tumor cell inoculation; format: organism-based; settings: in vivo, 240 h, dose 100 mg/kg/day, time 10 day
How it was run: (§4)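 Orthotopic model: 5x10^4 GL261 cells in 2 µL serum-free DMEM injected into the right hemisphere of 60-day-old male and female C57BL/6 mice (17-25 g) under ketamine/xylazine. Treatment began 7 days later, n=9 per group. Compound was given in 0.9% saline with 10% DMSO and 0.3% Tween-80, as 100 µL ip or 200 µL by gavage. Body weight change (final minus initial) and mortality were monitored.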

[12] = Toxicity in C57BL/6 mouse xenografted with C57BL/6 mouse GL261 cells assessed as body weight at 100 mg/kg, po administered via gavage once daily for 10 days starting from 7 days post tumor cell inoculation; format: organism-based; settings: in vivo, 240 h, dose 100 mg/kg/day, time 10 day; how it was run: as §4
[13] = Toxicity in C57BL/6 mouse xenografted with C57BL/6 mouse GL261 cells at 100 mg/kg, po administered via gavage once daily for 10 days starting from 7 days post tumor cell inoculation; format: organism-based; settings: in vivo, 240 h, dose 100 mg/kg/day, time 10 day; how it was run: as §4
[14] = Toxicity in C57BL/6 mouse xenografted with C57BL/6 mouse GL261 cells assessed as mortality at 100 mg/kg, ip administered once daily for 10 days starting from 7 days post tumor cell inoculation; format: organism-based; settings: in vivo, 240 h, dose 100 mg/kg/day, time 10 day; how it was run: as §4
[15] = Toxicity in C57BL/6 mouse xenografted with C57BL/6 mouse GL261 cells assessed as mortality at 100 mg/kg, po administered via gavage once daily for 10 days starting from 7 days post tumor cell inoculation; format: organism-based; settings: in vivo, 240 h, dose 100 mg/kg/day, time 10 day; how it was run: as §4
[16] = Hematological toxicity in C57BL/6 mouse xenografted with C57BL/6 mouse GL261 cells assessed as WBC level in blood at 100 mg/kg, po or ip administered once daily for 10 days starting from 7 days post tumor cell inoculation and measured on day 17 (reference value: 8.6 +/- 1.6x10^3/uL); format: organism-based; settings: in vivo, 240 h, dose 100 mg/kg/day, time 10 day
[17] = Hepatotoxicity in C57BL/6 mouse xenografted with C57BL/6 mouse GL261 cells assessed as serum ALP level at 100 mg/kg, po or ip administered once daily for 10 days starting from 7 days post tumor cell inoculation and measured on day 17 (reference value: 19.1 +/- 8.9 U/L); format: toxicity, organism-based; settings: in vivo, 240 h, dose 100 mg/kg/day, time 10 day
C6 [18] = test: Antiproliferative activity against rat C6 cells assessed as cell growth inhibition preincubated with NAC for 1 hr prior to compound challenge and measured after 72 hrs by SRB assay; format: functional, cell-based
How it was run: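 C6 cells were pretreated with 2 mM N-acetylcysteine for 1 h, then exposed to compound for 72 h. Viability was measured by SRB assay relative to DMSO-treated controls. Auranofin served as the reference thiol-reactive control.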

[19] = Toxicity in C57BL/6 mouse xenografted with C57BL/6 mouse GL261 cells at 100 mg/kg, ip administered once daily for 10 days starting from 7 days post tumor cell inoculation; format: organism-based; settings: in vivo, 240 h, dose 100 mg/kg/day, time 10 day; how it was run: as §4
[20] = Hepatotoxicity in C57BL/6 mouse xenografted with C57BL/6 mouse GL261 cells assessed as serum ALT level at 100 mg/kg, po or ip administered once daily for 10 days starting from 7 days post tumor cell inoculation and measured on day 17 (reference value: 7.6 +/- 4.2 U/L); format: toxicity, organism-based; settings: in vivo, 240 h, dose 100 mg/kg/day, time 10 day
C6 [21] = test: Antiproliferative activity against rat C6 cells assessed as cell growth inhibition measured after 72 hrs in presence of 0.0001 to 0.001% Triton X-100 by SRB assay; format: functional, cell-based
How it was run: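 Rat C6 glioma cells were incubated for 72 h in medium with no detergent or with 0.0001% or 0.001% Triton X-100, as a check for aggregation-based cytotoxicity. Viability was read by SRB assay and an EC50 was derived from concentration-response curves. Mean ± SD of three independent assays.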

[22] = (§5) Inhibition of TrxR in rat liver assessed as reduction in TNB formation using DTNB and NADPH as substrate preincubated with enzyme for 15 mins followed by NADPH addition by absorbance based analysis; format: tissue-based; how it was run: as §2
Rattus norvegicus [23] = species on record: Rattus norvegicus; test: as §5; format: tissue-based; how it was run: as §2

SMILES: CSc1ccc(C(=O)/C=C/c2ccc([N+](=O)[O-])o2)cc1
- EC50 (U-87 MG): 3.9 µM
- Ratio CC50/EC50 [1]: 17.7
- CC50 at 72 h [2]: 28.4 µM
- EC50 (C6 [3]): 1.6 µM
- Ratio CC50/EC50 [4]: 2
- EC50 (U-251): 14.2 µM
- Ratio CC50/EC50 [5]: 7.3
- inhibition (Rattus norvegicus [6]): 56.4%

SMILES: CCCCc1ccc(C(=O)/C=C/c2ccco2)cc1
- EC50 (U-87 MG): 12.3 µM
- CC50 at 72 h [2]: > 100 µM
- EC50 (C6 [3]): 8.4 µM
- EC50 (U-251): 6.4 µM
- inhibition (Rattus norvegicus [6]): 60.4%

SMILES: CC(C)(C)c1ccc(C(=O)/C=C/c2ccco2)cc1
- EC50 (U-87 MG): 32.3 µM
- CC50 at 72 h [2]: 88.7 µM
- EC50 (C6 [3]): 18.5 µM
- EC50 (U-251): 16.4 µM
- inhibition (Rattus norvegicus [6]): 3.6%

SMILES: O=C(/C=C/c1ccc([N+](=O)[O-])o1)c1ccc(N2CCNCC2)cc1
- EC50 (U-87 MG): 4.9 µM
- Ratio CC50/EC50 [1]: 29.5
- CC50 at 72 h [2]: 44.3 µM
- EC50 (C6 [3]): 1.5 µM
- Ratio CC50/EC50 [4]: 2.6
- EC50 (U-251): 16.7 µM
- Ratio CC50/EC50 [5]: 9
- inhibition (Rattus norvegicus [6]): 0%

SMILES: O=C(/C=C/c1ccc([N+](=O)[O-])o1)c1cccc(Br)c1
- EC50 (U-87 MG): 6.8 µM
- Ratio CC50/EC50 [1]: 25.4
- Activity (GL261): inactive
- CC50 at 72 h [2]: 35.6 µM
- inhibition in vivo at 100 mg/kg/day [7]: 41.3%
- Activity [8]: 109 mg/dL
- Activity [9]: 0.5 mg/dL
- Activity [10]: 45.3%
- EC50 (C6 [3]): 1.4 µM
- Activity [11]: Non-Toxic
- Ratio CC50/EC50 [4]: 6.1
- Activity [12]: Non-Toxic
- Activity [13]: Non-Toxic
- Activity [14]: Non-Toxic
- EC50 (U-251): 5.8 µM
- Activity [15]: Non-Toxic
- Activity [16]: 9.2 10^3 /uL
- Activity [17]: 20.6 U/L
- Ratio CC50/EC50 [5]: 5.2
- Activity (C6 [18]): inactive
- inhibition (Rattus norvegicus [6]): 78.7%
- Activity [19]: Non-Toxic
- Activity [20]: 9.9 U/L
- Activity (C6 [21]): Active

SMILES: CCCCc1ccc(C(=O)/C=C/c2ccc([N+](=O)[O-])o2)cc1
- EC50 (U-87 MG): 5.8 µM
- Ratio CC50/EC50 [1]: 24.2
- Activity (GL261): inactive
- CC50 at 72 h [2]: 41.2 µM
- Activity [8]: 94 mg/dL
- Activity [9]: 0.3 mg/dL
- IC50 [22]: 25 µM
- inhibition (Rattus norvegicus [23]): Dose-dependent effect
- Activity [10]: 45.5%
- EC50 (C6 [3]): 1.7 µM
- Activity [11]: Non-Toxic
- Ratio CC50/EC50 [4]: 10.6
- Activity [12]: Non-Toxic
- Activity [13]: Non-Toxic
- Activity [14]: Non-Toxic
- EC50 (U-251): 3.9 µM
- Activity [15]: Non-Toxic
- Activity [16]: 9.5 10^3 /uL
- Activity [17]: 22.2 U/L
- Ratio CC50/EC50 [5]: 7.1
- Activity (C6 [18]): inactive
- inhibition (Rattus norvegicus [6]): 80.7%
- Activity [19]: Non-Toxic
- Activity [20]: 19.8 U/L
- Activity (C6 [21]): Active

SMILES: COc1ccc(/C=C/C(=O)c2cccc(I)c2)cc1
- EC50 (U-87 MG): 13.4 µM
- Ratio CC50/EC50 [1]: >6.8
- CC50 at 72 h [2]: > 100 µM
- EC50 (C6 [3]): 14.6 µM
- Ratio CC50/EC50 [4]: >4.7
- EC50 (U-251): 21.4 µM
- Ratio CC50/EC50 [5]: >7.5
